Laboratory results taken from ChEMBL document CHEMBL1649165, “Activity profile in vitro of micafungin against Spanish clinical isolates of common and emerging species of yeasts and molds” (2009).
≈ marks a conversion by molar mass, not a printed value.

Assays:
Format in all cases: functional
[1] = test system: Candida parapsilosis; test: Antimicrobial activity against Candida parapsilosis by broth microdilution method; settings: Lodderomyces parapsilosis
In short: (§1)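 Clinical isolates from human patients, tested by broth microdilution using the AFST-EUCAST reference procedure for fermentative yeasts. The MIC was read per that reference method.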

[2] = test system: Pichia kudriavzevii; test: Antimicrobial activity against Candida krusei by broth microdilution method; in short: as §1
[3] = test system: Meyerozyma guilliermondii; test: Antimicrobial activity against Candida guilliermondii by broth microdilution method; in short: as §1
[4] = test system: Clavispora lusitaniae; test: Antimicrobial activity against Candida lusitaniae by broth microdilution method; in short: as §1
[5] = test system: Diutina rugosa; test: Antimicrobial activity against Candida rugosa by broth microdilution method; in short: as §1
[6] = test system: Debaryomyces hansenii; test: Antimicrobial activity against Candida famata by broth microdilution method; in short: as §1
[7] = test system: Torulaspora delbrueckii; test: Antimicrobial activity against Candida coliculosa by broth microdilution method; in short: as §1
[8] = test system: [Candida] inconspicua; test: Antimicrobial activity against Candida inconspicua by broth microdilution method; settings: Pichia inconspicua; in short: as §1
[9] = test system: Candida orthopsilosis; test: Antimicrobial activity against Candida orthopsilosis by broth microdilution method; settings: Lodderomyces orthopsilosis; in short: as §1
[10] = test system: Kazachstania pintolopesii; test: Antimicrobial activity against Candida pintolopesii by broth microdilution method; settings: Arxiozyma pintolopesii; in short: as §1
[11] = test system: Magnusiomyces capitatus; test: Antimicrobial activity against Dipodascus capitatus by broth microdilution method
[12] = test system: Geotrichum candidum; test: Antimicrobial activity against Galactomyces geotrichum by broth microdilution method
[13] = test system: Cryptococcus deneoformans; test: Antimicrobial activity against Cryptococcus neoformans var. neoformans by broth microdilution method
In short: (§2)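 Clinical isolates of nonfermentative yeasts, tested by broth microdilution following EUCAST recommendations. The only change from that method was a minor modification to improve growth.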

[14] = test system: Trichosporon asahii; test: Antimicrobial activity against Trichosporon asahii by broth microdilution method
In short: (§3)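 Nonfermentative yeast clinical isolates (Rhodotorula, Trichosporon) tested by broth microdilution. The EUCAST yeast recommendations were followed strictly, with one minor modification to improve growth. MIC was read as the endpoint.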

[15] = test system: Trichosporon inkin; test: Antimicrobial activity against Trichosporon inkin by broth microdilution method; in short: as §3
[16] = test system: Trichosporon ovoides; test: Antimicrobial activity against Trichosporon ovoides by broth microdilution method; in short: as §3
[17] = test system: Trichosporon jirovecii; test: Antimicrobial activity against Trichosporon jirovecii by broth microdilution method; settings: Cutaneotrichosporon jirovecii; in short: as §3
[18] = test system: Naganishia albida; test: Antimicrobial activity against Cryptococcus albidus by broth microdilution method; in short: as §2
[19] = test system: Ustilago; test: Antimicrobial activity against Ustilago spp by broth microdilution method
[20] = test system: Papiliotrema laurentii; test: Antimicrobial activity against Cryptococcus laurentii by broth microdilution method; in short: as §2
[21] = test system: Aspergillus fumigatus; test: Antimicrobial activity against Aspergillus fumigatus by broth microdilution method
In short: (§4)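 Clinical mould isolates, tested by broth microdilution using the AFST-EUCAST reference method for filamentous fungi. For echinocandins, the endpoint was the minimum effective concentration: the lowest drug concentration giving aberrant hyphal growth, read with an inverted microscope.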

[22] = test system: Aspergillus ustus; test: Antimicrobial activity against Aspergillus ustus by broth microdilution method; in short: as §4
[23] = test system: Aspergillus sclerotiorum; test: Antimicrobial activity against Aspergillus sclerotiorum by broth microdilution method; in short: as §4
[24] = test system: Aspergillus; test: Antimicrobial activity against Aspergillus spp. by broth microdilution method; in short: as §4
[25] = test system: Fusarium solani; test: Antimicrobial activity against Fusarium solani by broth microdilution method
In short: (§5)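 Filamentous fungus clinical isolates tested by the AFST-EUCAST reference broth microdilution method for moulds. For echinocandins, the endpoint was the minimum effective concentration: the lowest drug concentration giving aberrant hyphal growth, read with an inverted microscope.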

[26] = test system: Paecilomyces variotii; test: Antimicrobial activity against Paecilomyces variotii by broth microdilution method; in short: as §5
[27] = test system: Acremonium sp.; test: Antimicrobial activity against Acremonium sp.by broth microdilution method; in short: as §4
[28] = Antimicrobial activity against Hormographiella aspergillata by broth microdilution method; settings: Coprinopsis cinerea; in short: as §5
[29] = test system: Fusarium equiseti; test: Antimicrobial activity against Fusarium equiseti by broth microdilution method; in short: as §4
[30] = test system: Fusarium reticulatum; test: Antimicrobial activity against Fusarium reticulatum by broth microdilution method; in short: as §5
[31] = test system: Coprinellus domesticus; test: Antimicrobial activity against Hormographiella verticillata by broth microdilution method; in short: as §5
[32] = test system: Neurospora sitophila; test: Antimicrobial activity against Chrysonilia sitophila by broth microdilution method; in short: as §4
[33] = test system: Lomentospora prolificans; test: Antimicrobial activity against Scedosporium prolificans by broth microdilution method; in short: as §5
[34] = test system: Cladosporium; test: Antimicrobial activity against Cladosporium spp. by broth microdilution method; in short: as §4
[35] = test system: Cladophialophora bantiana; test: Antimicrobial activity against Cladophialophora bantiana by broth microdilution method; in short: as §4
[36] = test system: Scytalidium hyalinum; test: Antimicrobial activity against Scytalidium hyalinum by broth microdilution method; settings: Neoscytalidium hyalinum; in short: as §5
[37] = test system: Lichtheimia corymbifera; test: Antimicrobial activity against Mycocladus corymbiferus by broth microdilution method; in short: as §5
[38] = test system: Rhizopus arrhizus; test: Antimicrobial activity against Rhizopus oryzae by broth microdilution method; in short: as §5
[39] = test system: Cunninghamella bertholletiae; test: Antimicrobial activity against Cunninghamella bertholletiae by broth microdilution method; in short: as §4
[40] = test system: Exophiala jeanselmei; test: Antimicrobial activity against Exophiala jeanselmei by broth microdilution method

Compound: C[C@@H]1[C@H](O)[C@@H](C)/C=C/C=C/C=C/C=C/C=C/C=C/C=C/[C@H](O[C@@H]2O[C@H](C)[C@@H](O)[C@H](N)[C@@H]2O)C[C@@H]2O[C@](O)(C[C@@H](O)C[C@@H](O)[C@H](O)CC[C@@H](O)C[C@@H](O)CC(=O)O[C@H]1C)C[C@H](O)[C@H]2C(=O)O [AMPHOTERICIN B]
- MIC50 [1]: 0.12 µg/mL (≈ 0.13 µM)
- MIC90 [1]: 0.25 µg/mL (≈ 0.271 µM)
- MIC50 [2]: 0.5 µg/mL (≈ 0.541 µM)
- MIC90 [2]: 0.5 µg/mL (≈ 0.541 µM)
- MIC50 [3]: 0.06 µg/mL (≈ 0.0649 µM)
- MIC90 [3]: 0.5 µg/mL (≈ 0.541 µM)
- MIC50 [4]: 0.06 µg/mL (≈ 0.0649 µM)
- MIC90 [4]: 0.12 µg/mL (≈ 0.13 µM)
- MIC50 [5]: 0.12 µg/mL (≈ 0.13 µM)
- MIC90 [5]: 1 µg/mL (≈ 1.08 µM)
- MIC50 [6]: 0.12 µg/mL (≈ 0.13 µM)
- MIC90 [6]: 1 µg/mL (≈ 1.08 µM)
- MIC50 [7]: 0.12 µg/mL (≈ 0.13 µM)
- MIC90 [7]: 1 µg/mL (≈ 1.08 µM)
- MIC50 [8]: 0.12 µg/mL (≈ 0.13 µM)
- MIC90 [8]: 1 µg/mL (≈ 1.08 µM)
- MIC50 [9]: 0.12 µg/mL (≈ 0.13 µM)
- MIC90 [9]: 1 µg/mL (≈ 1.08 µM)
- MIC50 [10]: 0.12 µg/mL (≈ 0.13 µM)
- MIC90 [10]: 1 µg/mL (≈ 1.08 µM)
- MIC50 [11]: 0.5 µg/mL (≈ 0.541 µM)
- MIC90 [11]: 0.5 µg/mL (≈ 0.541 µM)
- MIC50 [12]: 0.25 µg/mL (≈ 0.271 µM)
- MIC90 [12]: 0.5 µg/mL (≈ 0.541 µM)
- MIC50 [13]: 0.12 µg/mL (≈ 0.13 µM)
- MIC90 [13]: 2 µg/mL (≈ 2.16 µM)
- MIC50 [14]: 8 µg/mL (≈ 8.66 µM)
- MIC90 [14]: > 16 µg/mL
- MIC50 [15]: 0.12 µg/mL (≈ 0.13 µM)
- MIC90 [15]: 1 µg/mL (≈ 1.08 µM)
- MIC50 [16]: 0.5 µg/mL (≈ 0.541 µM)
- MIC90 [16]: 8 µg/mL (≈ 8.66 µM)
- MIC50 [17]: 0.5 µg/mL (≈ 0.541 µM)
- MIC90 [17]: 8 µg/mL (≈ 8.66 µM)
- MIC50 [18]: 0.5 µg/mL (≈ 0.541 µM)
- MIC90 [18]: 8 µg/mL (≈ 8.66 µM)
- MIC50 [19]: 0.5 µg/mL (≈ 0.541 µM)
- MIC90 [19]: 8 µg/mL (≈ 8.66 µM)
- MIC50 [20]: 0.5 µg/mL (≈ 0.541 µM)
- MIC90 [20]: 8 µg/mL (≈ 8.66 µM)
- MIC50 [21]: 0.25 µg/mL (≈ 0.271 µM)
- MIC90 [21]: 0.5 µg/mL (≈ 0.541 µM)
- MIC50 [22]: 0.5 µg/mL (≈ 0.541 µM)
- MIC90 [22]: > 16 µg/mL
- MIC50 [23]: 0.5 µg/mL (≈ 0.541 µM)
- MIC90 [23]: > 16 µg/mL
- MIC50 [24]: 0.5 µg/mL (≈ 0.541 µM)
- MIC90 [24]: > 16 µg/mL
- MIC50 [25]: 1 µg/mL (≈ 1.08 µM)
- MIC90 [25]: 2 µg/mL (≈ 2.16 µM)
- MIC50 [26]: 0.03 µg/mL (≈ 0.0325 µM)
- MIC90 [26]: 0.5 µg/mL (≈ 0.541 µM)
- MIC50 [27]: 4 µg/mL (≈ 4.33 µM)
- MIC90 [27]: > 16 µg/mL
- MIC50 [28]: 0.5 µg/mL (≈ 0.541 µM)
- MIC90 [28]: > 16 µg/mL
- MIC50 [29]: 0.5 µg/mL (≈ 0.541 µM)
- MIC90 [29]: > 16 µg/mL
- MIC50 [30]: 0.5 µg/mL (≈ 0.541 µM)
- MIC90 [30]: > 16 µg/mL
- MIC50 [31]: 0.5 µg/mL (≈ 0.541 µM)
- MIC90 [31]: > 16 µg/mL
- MIC50 [32]: 0.5 µg/mL (≈ 0.541 µM)
- MIC90 [32]: > 16 µg/mL
- MIC50 [33]: > 16 µg/mL
- MIC90 [33]: > 16 µg/mL
- MIC50 [34]: 0.25 µg/mL (≈ 0.271 µM)
- MIC90 [34]: 1 µg/mL (≈ 1.08 µM)
- MIC50 [35]: 0.25 µg/mL (≈ 0.271 µM)
- MIC90 [35]: 1 µg/mL (≈ 1.08 µM)
- MIC50 [36]: 0.25 µg/mL (≈ 0.271 µM)
- MIC90 [36]: 1 µg/mL (≈ 1.08 µM)
- MIC50 [37]: 0.12 µg/mL (≈ 0.13 µM)
- MIC90 [37]: 0.25 µg/mL (≈ 0.271 µM)
- MIC50 [38]: 0.5 µg/mL (≈ 0.541 µM)
- MIC90 [38]: 2 µg/mL (≈ 2.16 µM)
- MIC50 [39]: 2 µg/mL (≈ 2.16 µM)
- MIC90 [39]: > 16 µg/mL
- MIC50 [40]: 0.25 µg/mL (≈ 0.271 µM)
- MIC90 [40]: 1 µg/mL (≈ 1.08 µM)
